# Test results as given in ChEMBL document CHEMBL1143542, “Structure-activity relationships of bivalent aminoglycosides and evaluation of their microbiological activities” (2005).
# Experiments:
# [1] = tested on: Pseudomonas aeruginosa; test: Susceptibility testing against Pseudomonas aeruginosa PAE_NUH03; R=Resistant; type: functional, organism-based
# Procedure, shortened: (§1)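 Disk diffusion susceptibility profiling of P. aeruginosa reference and clinical isolates against empirically used antipseudomonal antibiotics. Each isolate was categorised as susceptible, intermediate or resistant.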
# [2] = tested on: Pseudomonas aeruginosa; test: Susceptibility testing against Pseudomonas aeruginosa PAE_NUH04; R=Resistant; type: functional, organism-based; procedure, shortened: as §1
# [3] = tested on: Pseudomonas aeruginosa; test: Susceptibility testing against Pseudomonas aeruginosa PAE_NUH21; S=Susceptible; type: functional, organism-based
# Procedure, shortened: (§2)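 Disk diffusion susceptibility profiling against a panel of empirically used antipseudomonal antibiotics. Each strain was categorised as susceptible (S) or intermediate (I).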
# [4] = tested on: Pseudomonas aeruginosa; test: Susceptibility testing against Pseudomonas aeruginosa PAE_NUH02; R=Resistant; type: functional, organism-based; procedure, shortened: as §1
# [5] = tested on: Pseudomonas aeruginosa; test: Susceptibility testing against Pseudomonas aeruginosa PAE_NUH19; S=Susceptible; type: functional, organism-based; procedure, shortened: as §2
# [6] = tested on: Pseudomonas aeruginosa; test: Susceptibility testing against Pseudomonas aeruginosa ATCC 27853; S=Susceptible; type: functional, organism-based; procedure, shortened: as §2
# [7] = tested on: Pseudomonas aeruginosa; test: Susceptibility testing against Pseudomonas aeruginosa PAE_NUH01; R=Resistant; type: functional, organism-based; procedure, shortened: as §1
# [8] = tested on: Pseudomonas aeruginosa; test: Susceptibility testing against Pseudomonas aeruginosa PAE_NUH06; R=Resistant; type: functional, organism-based; procedure, shortened: as §1
# [9] = tested on: Pseudomonas aeruginosa; test: Susceptibility testing against Pseudomonas aeruginosa PAE_NUH17; S=Susceptible; type: functional, organism-based; procedure, shortened: as §2
# [10] = tested on: Pseudomonas aeruginosa; test: Susceptibility testing against Pseudomonas aeruginosa PAE_NUH22; S=Susceptible; type: functional, organism-based; procedure, shortened: as §2
# [11] = tested on: Pseudomonas aeruginosa; test: Susceptibility testing against Pseudomonas aeruginosa PAE_NUH18; S=Susceptible; type: functional, organism-based; procedure, shortened: as §2
# [12] = tested on: Pseudomonas aeruginosa; test: Susceptibility testing against Pseudomonas aeruginosa PAE_NUH05; R=Resistant; type: functional, organism-based; procedure, shortened: as §1
# [13] = tested on: Pseudomonas aeruginosa; test: Susceptibility testing against Pseudomonas aeruginosa PAE_NUH24; S=Susceptible; type: functional, organism-based; procedure, shortened: as §2
# [14] = tested on: Pseudomonas aeruginosa; test: Susceptibility testing against Pseudomonas aeruginosa PAE_NUH20; S=Susceptible; type: functional, organism-based; procedure, shortened: as §2
# [15] = tested on: Pseudomonas aeruginosa; test: Susceptibility testing against Pseudomonas aeruginosa PAE_NUH07; R=Resistant; type: functional, organism-based; procedure, shortened: as §1
# [16] = tested on: Pseudomonas aeruginosa; test: Susceptibility testing against Pseudomonas aeruginosa PAE_NUH25; S=Susceptible; type: functional, organism-based; procedure, shortened: as §2
# [17] = tested on: Pseudomonas aeruginosa; test: Susceptibility testing against Pseudomonas aeruginosa PAE_NUH23; S=Susceptible; type: functional, organism-based; procedure, shortened: as §2
# [18] = tested on: Staphylococcus aureus; test: In vitro minimum inhibitory concentration against Staphylococcus aureus MRSA 3359; type: functional
# Procedure, shortened: (§3)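 Broth microdilution following CLSI M100-S12. Stocks were 10 mg/mL in water, diluted in Mueller–Hinton broth to a top level of 128, then serially 2-fold in plates. Bacteria in cation-adjusted Mueller–Hinton broth were mixed 1:1 with drug and incubated 16–20 h at 35 °C. MIC was the lowest concentration with no visible growth. Run in duplicate with no-antibiotic and no-inoculum (sterility) controls.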
# [19] = tested on: Staphylococcus aureus; test: In vitro minimum inhibitory concentration against Staphylococcus aureus ATCC 29213; type: functional; procedure, shortened: as §3
# [20] = tested on: Pseudomonas aeruginosa; test: In vitro minimum inhibitory concentration against Pseudomonas aeruginosa PAO-1 Minimum inhibitory concentration against Pseudomonas aeruginosa PAO-1; type: functional; procedure, shortened: as §3
# [21] = tested on: Enterococcus faecalis; test: In vitro minimum inhibitory concentration against Enterococcus faecalis 29212; type: functional; procedure, shortened: as §3
# [22] = tested on: Escherichia coli; test: In vitro minimum inhibitory concentration against Escherichia coli ATCC 25922; type: functional; procedure, shortened: as §3
# [23] = tested on: Pseudomonas aeruginosa; test: In vitro minimum inhibitory concentration against Pseudomonas aeruginosa ATCC 27853; type: functional; procedure, shortened: as §3
# [24] = tested on: Pseudomonas aeruginosa; test: In vitro minimum inhibitory concentration against Pseudomonas aeruginosa PAO-1; type: functional; procedure, shortened: as §3
Structure (SMILES),MIC [18] [µg/mL],MIC [19] [µg/mL],MIC [20] [µg/mL],MIC [21] [µg/mL],MIC [22] [µg/mL],MIC [23] [µg/mL],MIC [24] [µg/mL],further results
O=C(O)c1cn(C2CC2)c2cc(N3CCNCC3)c(F)cc2c1=O,–,–,–,–,–,–,–,Activity [1]: Resistant; Activity [2]: Resistant; Activity [3]: Susceptible; Activity [4]: Resistant; Activity [5]: Susceptible; Activity [6]: Susceptible; Activity [7]: Resistant; Activity [8]: Resistant; Activity [9]: Susceptible; Activity [10]: Susceptible; Activity [11]: Susceptible; Activity [12]: Resistant; Activity [13]: Susceptible; Activity [14]: Susceptible; Activity [15]: Resistant; Activity [16]: Susceptible; Activity [17]: Susceptible
CN(CCCCN(C)C[C@@H](O)CO[C@@H]1[C@@H](O)[C@H](O[C@H]2O[C@H](CN)[C@@H](O)C[C@H]2N)[C@@H](N)C[C@H]1N)C[C@H](O)CO[C@@H]1[C@@H](O)[C@H](O[C@@H]2O[C@H](CN)C[C@H](O)[C@H]2N)[C@@H](N)C[C@H]1N,20.9,0.6,2.6,20.9,5.2,10.4,–,–
NC[C@H]1O[C@H](O[C@H]2[C@H](OC[C@H](O)CN3CCCN(C[C@@H](O)CO[C@@H]4[C@@H](O)[C@H](N)C[C@H](N)[C@H]4O[C@H]4O[C@H](CN)[C@@H](O)[C@H](O)[C@H]4N)CC3)[C@@H](O)[C@H](N)C[C@@H]2N)[C@H](N)[C@@H](O)[C@@H]1O,> 50,12.5,–,> 50,50,12.5,50,–
CN(CCCCCCN(C)C[C@@H](O)CO[C@@H]1[C@@H](O)[C@H](N)C[C@H](N)[C@H]1O[C@H]1O[C@H](CN)[C@@H](O)[C@H](O)[C@H]1N)C[C@@H](O)CO[C@@H]1[C@@H](O)[C@H](N)C[C@H](N)[C@H]1O[C@H]1O[C@H](CN)[C@@H](O)[C@H](O)[C@H]1N,> 50,6.3,50,> 50,25,12.5,–,–
CCN(CCCN(CC)C[C@@H](O)CO[C@@H]1[C@@H](O)[C@H](N)C[C@H](N)[C@H]1O[C@H]1O[C@H](CN)[C@@H](O)[C@H](O)[C@H]1N)C[C@@H](O)CO[C@@H]1[C@@H](O)[C@H](N)C[C@H](N)[C@H]1O[C@H]1O[C@H](CN)[C@@H](O)[C@H](O)[C@H]1N,50,3.1,–,> 50,12.5,6.3,6.3,–
CN(CCCCN(C)C[C@@H](O)CO[C@@H]1[C@@H](O)[C@H](N)C[C@H](N)[C@H]1O[C@H]1O[C@H](CN)[C@@H](O)C[C@H]1N)C[C@H](O)CO[C@@H]1[C@@H](O)[C@H](N)C[C@H](N)[C@H]1O[C@H]1O[C@H](CN)[C@@H](O)[C@H](O)[C@H]1N,32,2,16,> 50,16,16,–,–
NC[C@@H]1C[C@H](O)[C@@H](N)[C@H](O[C@H]2[C@H](O)[C@@H](OC[C@@H](O)CNCCCNC[C@@H](O)CO[C@@H]3[C@@H](O)[C@H](O[C@H]4O[C@H](CN)[C@@H](O)C[C@H]4N)[C@@H](N)C[C@H]3N)[C@H](N)C[C@@H]2N)O1,10.4,1.3,1.3,> 20.9,20.9,2.6,–,–
NC[C@H]1O[C@H](O[C@H]2[C@H](OC[C@H](O)CN3CC4CC3CN4C[C@@H](O)CO[C@@H]3[C@@H](O)[C@H](N)C[C@H](N)[C@H]3O[C@H]3O[C@H](CN)[C@@H](O)[C@H](O)[C@H]3N)[C@@H](O)[C@H](N)C[C@@H]2N)[C@H](N)[C@@H](O)[C@@H]1O,> 50,12.5,–,> 50,> 50,12.5,50,–
NC[C@H]1O[C@H](O[C@H]2[C@H](OC[C@H](O)CN3CCN(C[C@@H](O)CO[C@@H]4[C@@H](O)[C@H](N)C[C@H](N)[C@H]4O[C@H]4O[C@H](CN)[C@@H](O)[C@H](O)[C@H]4N)CC3)[C@@H](O)[C@H](N)C[C@@H]2N)[C@H](N)[C@@H](O)[C@@H]1O,> 50,12.5,–,> 50,25,25,25,–
NC[C@H]1O[C@H](O[C@H]2[C@H](OC[C@H](O)CNCCCNCCNC[C@@H](O)CO[C@@H]3[C@@H](O)[C@H](N)C[C@H](N)[C@H]3O[C@H]3O[C@H](CN)[C@@H](O)[C@H](O)[C@H]3N)[C@@H](O)[C@H](N)C[C@@H]2N)[C@H](N)[C@@H](O)[C@@H]1O,> 50,> 50,> 50,> 50,> 50,> 50,–,–
NC[C@H]1O[C@H](O[C@H]2[C@H](OC[C@H](O)CN[C@H]3CC[C@H](NC[C@@H](O)CO[C@@H]4[C@@H](O)[C@H](N)C[C@H](N)[C@H]4O[C@H]4O[C@H](CN)[C@@H](O)[C@H](O)[C@H]4N)CC3)[C@@H](O)[C@H](N)C[C@@H]2N)[C@H](N)[C@@H](O)[C@@H]1O,50,50,–,> 50,25,1.6,–,–
NC[C@@H]1C[C@H](O)[C@@H](N)[C@H](O[C@H]2[C@H](O)[C@@H](OC[C@@H](O)CNCCCCNC[C@@H](O)CO[C@@H]3[C@@H](O)[C@H](O[C@H]4O[C@H](CN)[C@@H](O)C[C@H]4N)[C@@H](N)C[C@H]3N)[C@H](N)C[C@@H]2N)O1,16,0.5,2,32,4,2,–,–
CN(CCOCCOCCN(C)C[C@@H](O)CO[C@@H]1[C@@H](O)[C@H](N)C[C@H](N)[C@H]1O[C@H]1O[C@H](CN)[C@@H](O)[C@H](O)[C@H]1N)C[C@@H](O)CO[C@@H]1[C@@H](O)[C@H](N)C[C@H](N)[C@H]1O[C@H]1O[C@H](CN)[C@@H](O)[C@H](O)[C@H]1N,> 50,> 50,> 50,> 50,> 50,> 50,–,–
NC[C@H]1O[C@H](O[C@H]2[C@H](OC[C@@H](O)CNCCCCNC[C@@H](O)CO[C@@H]3[C@@H](O)[C@H](N)C[C@H](N)[C@H]3O[C@H]3O[C@H](CN)[C@@H](O)C[C@H]3N)[C@@H](O)[C@H](N)C[C@@H]2N)[C@H](N)[C@@H](O)[C@@H]1O,16,2,4,32,16,4,–,–
CCN(CCN(CC)C[C@@H](O)CO[C@@H]1[C@@H](O)[C@H](N)C[C@H](N)[C@H]1O[C@H]1O[C@H](CN)[C@@H](O)[C@H](O)[C@H]1N)C[C@@H](O)CO[C@@H]1[C@@H](O)[C@H](N)C[C@H](N)[C@H]1O[C@H]1O[C@H](CN)[C@@H](O)[C@H](O)[C@H]1N,> 50,> 50,–,> 50,> 50,> 50,> 50,–
NC[C@@H]1C[C@H](O)[C@@H](N)[C@H](O[C@H]2[C@H](O)[C@@H](OC[C@@H](O)CN[C@H]3CC[C@H](NC[C@@H](O)CO[C@@H]4[C@@H](O)[C@H](O[C@H]5O[C@H](CN)[C@@H](O)C[C@H]5N)[C@@H](N)C[C@H]4N)CC3)[C@H](N)C[C@@H]2N)O1,16,0.5,2,32,4,2,–,–
